Test results as given in ChEMBL document CHEMBL1649416, “Structure-based design of potent and selective 2-(quinazolin-2-yl)phenol inhibitors of checkpoint kinase 2” (J Med Chem, 2011).

Test: Metabolic stability in mouse microsomes assessed as decrease in parent compound level after 30 mins by LC/MS
Assay type: ADME, Microsome
Conditions: read-out: Activity
Procedure, shortened: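 Compounds were incubated with mouse liver microsomes supplemented with UDP-glucuronosyltransferase, covering primary and secondary metabolism. Turnover was expressed as % of parent metabolized at 30 min.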

| Compound | metabolised at 0.5 h [%] |
| --- | --- |
| COCCOc1ccc2c(N[C@H]3CCNC3)nc(-c3cc(F)ccc3O)nc2c1 | 25 |
| COc1cc2nc(-c3cc(F)ccc3O)nc(N[C@@H]3CNC[C@H]3C(C)(C)O)c2cc1OC | 23 |
| CC(C)(O)[C@@H]1CNC[C@H]1Nc1nc(-c2cc(-c3cc[nH]n3)ccc2O)nc2ccccc12 | 22 |

Next, values leading:

| metabolised at 0.5 h [%] | Compound |
| --- | --- |
| 25 | Oc1ccccc1-c1nc(N[C@H]2CCNC2)c2ccccc2n1 |
| 27 | Oc1ccc(-c2cc[nH]n2)cc1-c1nc(N[C@H]2CCNC2)c2ccccc2n1 |
| 27 | Oc1ccc(F)cc1-c1nc(N[C@H]2CCNC2)c2ccccc2n1 |
